Assay results pooled from the literature.
Protocols differ between the studies behind these lines.
Target: Calcium/calmodulin-dependent protein kinase type 1D (CAMK1D, Homo sapiens, UniProt Q8IU85)

Structure (SMILES) | assay | conditions | quantity | result
NS(=O)(=O)c1cc(NC(=O)C2(c3ccccc3Cl)CC2)ccc1Oc1cccc(Cl)c1 | cell-free assay, competition with immobilised ligand | 1 µM | remaining binding | 97%
CCC1(CC)NC(=O)c2c(c3ccc(Cl)c(Cl)c3n2C)C1C#N (stereo not shown) | thermal stability, DSF | 10 µM | ΔTm | -0.2 °C
O=C1c2ccccc2-c2n[nH]c3cccc1c23 | enzyme activity, inhibitor | 0.5 µM | activity vs control | 91.9%
Cc1ccc(C(=O)Nc2ccc(CN3CCN(C)CC3)c(C(F)(F)F)c2)cc1C#Cc1cnc2cccnn12 | enzyme activity, inhibitor | 23.5 nM | remaining activity | 86%
CCN1CCC2(CC1)NC(=O)c1c(c3ccc(Cl)c(Cl)c3n1C)C2C#N (racemic) | thermal stability, DSF | 10 µM | ΔTm | -0.1 °C
CC/C(=N\NC(=O)NCc1cccc(O)c1)c1ccc(O)c(C)c1O | enzyme activity, inhibitor | 0.1 µM | inhibition | -3.5%
O=C(NC[C@@H]1[C@H]2CN(C(=O)OCc3cc(C(F)(F)F)cc(C(F)(F)F)c3)C[C@@H]12)c1ccc2[nH]nnc2c1 | cell-free assay, competition with immobilised ligand | 1 µM | remaining binding | 100%
CCCS(=O)(=O)Nc1ccc(F)c(C(=O)c2c[nH]c3ncc(-c4ccc(Cl)cc4)cc23)c1F | enzyme activity, inhibitor | 1 µM | inhibition | < 10%
Cc1sc(C(=O)NC2COC2)cc1-n1cc(NC(=O)Nc2c(F)cccc2Cl)cn1 | enzyme activity, inhibitor | 10 µM | remaining activity | 105%
CCCOc1ccc(OC)c(F)c1C(=O)c1ccc(C(=O)N[C@@H]2CNC[C@H]2NC(=O)c2ccc3[nH]ncc3c2)cc1 | enzyme activity, inhibitor | 10 µM | remaining activity | 63%
Cc1cc(-n2nc(Cc3cc(F)cc(C(F)(F)F)c3)nc2C)ccc1C(N)=O | cell-free assay, competition with immobilised ligand | 1 µM | remaining binding | 96%
COc1cc(Cl)c(C(=O)N[C@@H](CN[C@H]2CC[C@@H](N)CC2)Cc2ccc(C#N)cc2)cc1-c1ccc(CN[C@H](C)c2ccc(C)cc2)o1 | enzyme activity, inhibitor | 1 µM | remaining activity | 88%
O=C1CCc2cc(Nc3cc(OC4CCOCC4)c([N+](=O)[O-])cc3Cl)ccc2N1 | cell-free assay, competition with immobilised ligand | 1 µM | remaining binding | 100%
Cn1c2c(c3ccc(Cl)c(Cl)c31)C(C#N)C1(CCOCC1)NC2=O (stereo not shown) | thermal stability, DSF | 10 µM | ΔTm | -0.5 °C
CC(C)(C)c1nc(-c2cccc(NS(=O)(=O)c3c(F)cccc3F)c2F)c(-c2ccnc(N)n2)s1 | enzyme activity, inhibitor, radiometric | 1 µM | remaining activity | 116%
Cc1c(C(=O)O)cc(-c2ccc(C3CCNCC3)cc2)c2ccc(-c3ccc(C(F)(F)F)cc3)cc12 | cell-free assay, competition with immobilised ligand | 1 µM | remaining binding | 100%
Cc1cnc(NC2CCOCC2)nc1-n1cnc(C(=O)NC(CN)c2cc(F)cc(Cl)c2)c1 (stereo not shown) | enzyme activity, inhibitor, radiometric | 1 µM | remaining activity | 84%
COc1cc(-c2cn(C3CCc4ccccc4N(CC(F)(F)F)C3=O)nn2)ccc1-n1ccc(C)n1 (stereo not shown) | cell-free assay, competition with immobilised ligand | 1 µM | remaining binding | 100%
Cc1ccc(Nc2nccc(N(C)c3ccc4c(C)n(C)nc4c3)n2)cc1S(N)(=O)=O | enzyme activity, inhibitor | 0.3 µM | inhibition | 18%
N#CCCc1ccc2c(c1)-c1[nH]c3ccc([N+](=O)[O-])cc3c1CC(=O)N2 | cell-free assay | 0.5 µM | remaining signal | 91.8%
CS(=O)(=O)c1cc(C2(NC(=O)c3cncc4c3cnn4-c3ccc(F)cc3)CC2)ccn1 | cell-free assay, competition with immobilised ligand | 1 µM | remaining binding | 90%
c1ccc(CNc2nc(N3CCOc4ccccc43)nc3c2CCCC3)cc1 | target engagement in cells, inhibitor, chemoproteomics | 20 mM | inhibition | -2.2%
